From ChEMBL document CHEMBL1122506, “Cardiac-slowing amidines containing the 3-thioindone group. Potential antianginal agents” (1983) come the findings set out here.

For experiment [1], the system named is Canis familiaris. As to the kind of experiment: Change in heart rate at the above D50 dose in conscious dogs. It counts as functional, Canis lupus familiaris. In outline:
(§1)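 Triazine tachycardia in conscious dogs: carotid artery and jugular vein catheterized with heparinized saline; 18 h after surgery, triazine vasodilator U20388 12 mg/kg po; about 1 h later, dog in sling with arterial pressure and ECG monitored. Test agent infused iv at 0.8 (mg/kg)/min to 30 mg/kg total. D50 = dose giving 50% of maximal slowing in that animal; ΔHR50 = heart-rate change at D50; CS index = %ΔHR50/D50.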

The test system of experiment [2] is Canis familiaris. The experiment in a line: Evaluated for the heart rate at dose 1.0 mg/kg in 4 animals by poldine tachycardia test. It counts as functional, Canis lupus familiaris. A digest of the protocol:
(§2)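 Poldine tachycardia: dogs prepared surgically as in the triazine method; poldine methyl sulfate 0.5 mg/kg iv, then 30 min later test agent in increasing doses (0.5/1.0/2.5 mg/kg) at 30-min intervals; read-out is the maximum percent decrease in heart rate at each dose.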

Experiment [3] deals with Canis familiaris. As to the kind of experiment: Evaluated for the heart rate at dose 2.5 mg/kg in 4 animals by aminophylline-induced sinus tachycardia test. It counts as functional, Canis lupus familiaris.
The species entered for experiment [4] is Canis familiaris. The experiment in a line: Cardiac slowing index was measured for potency and efficacy. It counts as functional, Canis lupus familiaris. In outline: as §1
The species entered for experiment [5] is Canis familiaris. The experiment in a line: Percent decrease from the initial evaluated heart rate (percent delta HR50/HR0 x 100). It counts as functional, Canis lupus familiaris. A digest of the protocol: as §1
For experiment [6], the system named is Canis familiaris. The experiment in a line: Evaluated for the heart rate at dose 1.0 mg/kg in 4 animals by glucagon-induced tachycardia test. It counts as functional, Canis lupus familiaris.
For experiment [7], the system named is Canis familiaris. The experiment in a line: Dose required to achieve 50 % of maximal cardiac slowing in triazine tachycardia test in conscious dog. It counts as functional, Canis lupus familiaris. In outline: as §1
The subject of experiment [8] is Canis familiaris. As to the kind of experiment: Evaluated for the heart rate at dose 0.5 mg/kg in 4 animals by poldine tachycardia test. It counts as functional, Canis lupus familiaris. A digest of the protocol:
as §2

Experiment [9] has as its system Canis familiaris. As to the kind of experiment: Evaluated for the heart rate at dose 5.0 mg/kg in 4 animals by aminophylline-induced sinus tachycardia test. It counts as functional, Canis lupus familiaris.
In experiment [10] the test system is Canis familiaris. As to the kind of experiment: Myocardial depression rating in anesthetized, ganglion-blocked dog; Weak activity.
For experiment [11], the species on record is Canis familiaris. As to the kind of experiment: Relative activity (fraction of the most active compound 24) was determined. It counts as functional, Canis lupus familiaris.
Experiment [12] deals with Canis familiaris. As to the kind of experiment: Evaluated for the heart rate at dose 2.5 mg/kg in 4 animals by poldine tachycardia test. It counts as functional, Canis lupus familiaris. In outline:
as §2

The subject of experiment [13] is Canis familiaris. The experiment in a line: Evaluated for the heart rate at dose 5.0 mg/kg in 4 animals by glucagon-induced tachycardia test. It is filed as functional, Canis lupus familiaris.
The test system of experiment [14] is Canis familiaris. As to the kind of experiment: Evaluated for the heart rate at dose 2.5 mg/kg in 4 animals by glucagon-induced tachycardia test. It is filed as functional, Canis lupus familiaris.
Experiment [15] has as its system Canis familiaris. As to the kind of experiment: Evaluated for the heart rate at dose 1.0 mg/kg in 4 animals by aminophylline-induced sinus tachycardia test. It counts as functional, Canis lupus familiaris.
The species named for experiment [16] is Canis familiaris. The experiment in a line: Percent decrease from initial heart rate (percent delta HR50/HR0 x 100) in dogs. It counts as functional, Canis lupus familiaris. In outline:
as §1

The subject of experiment [17] is Canis familiaris. As to the kind of experiment: Evaluated for the myocardial depression rating which is severe for the given compound in anesthetized, ganglion-blocked dog.
Experiment [18] concerns Canis familiaris. As to the kind of experiment: Myocardial depression in conscious dog; Moderate activity. It counts as functional, Canis lupus familiaris, Myocardium.
The species entered for experiment [19] is Canis familiaris. As to the kind of experiment: Cardiac slowing index of the compound. It counts as functional, Canis lupus familiaris. A digest of the protocol: as §1
Experiment [20] relates to Canis familiaris. The experiment in a line: Myocardial depression in anesthetized, ganglion-blocked dog; Moderate activity.
The test system of experiment [21] is Canis familiaris. The experiment in a line: Evaluated for the heart rate at dose 1.0 mg/kg in 5 animals by glucagon-induced tachycardia test. It counts as functional, Canis lupus familiaris.
Experiment [22] relates to Canis familiaris. The experiment in a line: Evaluated for the heart rate at dose 2.5 mg/kg in 5 animals by glucagon-induced tachycardia test. It counts as functional, Canis lupus familiaris.
Experiment [23] deals with Canis familiaris. The experiment in a line: Evaluated for the heart rate at dose 1.0 mg/kg in 6 animals by aminophylline-induced sinus tachycardia test. It counts as functional, Canis lupus familiaris.
Experiment [24] deals with Canis familiaris. As to the kind of experiment: Evaluated for the heart rate at dose 5.0 mg/kg in 6 animals by aminophylline-induced sinus tachycardia test. It counts as functional, Canis lupus familiaris.
The subject of experiment [25] is Canis familiaris. The experiment in a line: Evaluated for the heart rate at dose 2.5 mg/kg in 6 animals by aminophylline-induced sinus tachycardia test. It is filed as functional, Canis lupus familiaris.
The subject of experiment [26] is Canis familiaris. As to the kind of experiment: Evaluated for the heart rate at dose 1.0 mg/kg in 3 animals by aminophylline-induced sinus tachycardia test. It counts as functional, Canis lupus familiaris.
The test system of experiment [27] is Canis familiaris. The experiment in a line: Evaluated for the heart rate at dose 2.5 mg/kg in 3 animals by aminophylline-induced sinus tachycardia test. It is filed as functional, Canis lupus familiaris.
Experiment [28] has as its system Canis familiaris. As to the kind of experiment: Evaluated for the myocardial depression rating which is barely observable for the given compound in anesthetized, ganglion-blocked dog.
Experiment [29] relates to Canis familiaris. As to the kind of experiment: Evaluated for the heart rate at dose 5.0 mg/kg in 3 animals by aminophylline-induced sinus tachycardia test. It counts as functional, Canis lupus familiaris.
The species entered for experiment [30] is Canis familiaris. As to the kind of experiment: Evaluated for the dose required to achieve 50 % of the maximal cardiac slowing in the triazine tachycardia test. It is filed as functional, Canis lupus familiaris. A digest of the protocol: as §1

Each structure is given as a SMILES string.

On to `Cc1[nH]c2ccccc2c1SCC/N=C1\CCCN1C`, for which the “Delta HR50” value was -34 beats min-1 in [1] and 20.2% in experiment [5]. Moreover, the “Max decrease in heart rate” value in experiment [2] was 25%; in experiment [3], 23%; in [6] it was 20%; in experiment [8] it was 15%; in experiment [9], 34%; in experiment [12], 30%. In addition, the results for the “Max decrease in heart rate” value in [13], in experiment [14] and in [15] were 42%, 29% and 12%, respectively. For the same molecule, in [4], the CS index amounted to 4.5. In experiment [7], this molecule returned a D50 of 4.5 mg/kg. For the same molecule, the MD in [10] came to 2.5. The Relative activity in experiment [11] turned out to be 0.14.
Turning to `CCCc1[nH]c2ccccc2c1SCC/N=C1\CCCN1C`, the “Delta HR50” value in experiment [1] is recorded as -62 beats min-1; in experiment [16], 29%. In [4], this molecule yielded a CS index of 3.7. Also, the MD in experiment [17] amounted to 4. Also, the D50 in experiment [7] is 7.9 mg/kg. This molecule also had a Relative activity in [11] of 0.11.
In the case of `CN1CCC/C1=N\CCSc1cn(C/C=C/c2ccccc2)c2ccccc12`, the “Delta HR50” value is listed as -58 beats min-1 in [1] and 23.5% in experiment [16]. In experiment [4], this molecule registered a CS index of 3.8. The same molecule came in with a D50 in [7] of 6.1 mg/kg. In addition, the Relative activity in experiment [11] came to 0.12. Also, the MD in [18] amounted to 3.
As to `CCCCCCCCn1cc(SCC/N=C2\CCCN2C)c2ccccc21`, the “Delta HR50” value in experiment [1] is given as -32 beats min-1; in experiment [16], 14.8%. The molecule also gave a CS index in experiment [19] of 2. In experiment [20], this molecule registered an MD of 2. The molecule also came in with a D50 in [7] of 7.3 mg/kg.
For the molecule `CCCc1[nH]c2ccccc2c1SCCNC1=NCCN1C`, the “Delta HR50” value in [1] is listed as -27 beats min-1; in experiment [16] it was 13.2%. The CS index in experiment [4] came out at 6.3. Besides, in experiment [17], the MD was 4. Also, the D50 in experiment [7] was 2.1 mg/kg. The molecule further returned a Relative activity in experiment [11] of 0.2.
Consider `CCn1cc(SCC/N=C2\CCCN2C)c2ccccc21`, for which the “Delta HR50” value in [1] is given as -39 beats min-1; in experiment [16] it was 21.8%. The “Max decrease in heart rate” value is 34% in experiment [2]; 43% in experiment [3]; 28% in experiment [21]; 46% in [22]; 18% in experiment [8]; 53% in [9]. The “Max decrease in heart rate” value in experiment [12] was 47%; in [15], 27%. The molecule further returned a CS index in experiment [4] of 27.2. This molecule had a D50 in [7] of 0.8 mg/kg. Further, the MD in [10] is on record as 2. This molecule gave a Relative activity in experiment [11] of 0.85.
Regarding `CN1CCC/C1=N\CCSc1cn(C)c2ccccc12`, the “Delta HR50” value in experiment [1] was -30 beats min-1; in experiment [16] it was 20.2%. Further, the “Max decrease in heart rate” value in experiment [2] was 33%; in experiment [23] it was 22%; in experiment [6], 13%; in experiment [24], 39%; in [25], 32%; in [8], 24%. In addition, the “Max decrease in heart rate” value is reported as 47% in [12], 53% in [13] and 34% in [14]. In addition, the CS index in experiment [4] is 16.8. The molecule also showed a D50 in [7] of 1.2 mg/kg. The molecule also had an MD in experiment [10] of 2. Also, the Relative activity in experiment [11] is recorded as 0.52.
Turning to `CC(C)COCC(CN(Cc1ccccc1)c1ccccc1)N1CCCC1` (stereo not given) [BEPRIDIL], the “Delta HR50” value in experiment [1] was -30 beats min-1; in [16], 14.8%. Further, the “Max decrease in heart rate” value in experiment [2] worked out at 18%; in experiment [26], 13%; in experiment [27], 23%; in experiment [6], 16%; in experiment [8] it was 10%; in [29], 39%. In addition, the “Max decrease in heart rate” value is given as 25% in experiment [12], 45% in [13] and 30% in experiment [14]. For the same molecule, the CS index in experiment [4] is 7.4. The molecule further returned an MD in experiment [28] of 1. In experiment [7], this molecule gave a D50 of 2 mg/kg. Further, in experiment [11], the Relative activity was 0.23.
Take `COc1ccc(CC/N=C2/CCCN2C)cc1OC` [MIXIDINE]: the “Delta HR50” value in experiment [1] is reported as -34 beats min-1; in [16], 19.6%. Further, the “Max decrease in heart rate” value in [2] is given as 24%; in [23], 6%; in experiment [24], 33%; in experiment [25], 25%; in experiment [8], 12%; in [12], 35%. For the same molecule, the “Max decrease in heart rate” value in experiment [13] is 28%; in experiment [14], 16%. The molecule further registered a CS index in experiment [4] of 5.9. In [28], this molecule showed an MD of 1. In addition, in experiment [7], the D50 was found to be 3.3 mg/kg. The molecule also showed a Relative activity in experiment [11] of 0.18.
For the molecule `CC(C)NCC(O)COc1cccc2ccccc12` (stereo not given) [PROPRANOLOL], the “Delta HR50” value in experiment [1] was -66 beats min-1; in experiment [16], 28.5%. The “Max decrease in heart rate” value in experiment [2] turned out to be 32%; in experiment [3], 32%; in [6], 3%; in experiment [8], 21%; in [9] it was 37%; in [12] it was 38%. The “Max decrease in heart rate” value in [14] is recorded as 9%; in experiment [15], 24%. In experiment [4], the CS index was 4.2. In [20], the MD turned out to be 3. The molecule further displayed a D50 in [30] of 6.7 mg/kg. Moreover, the Relative activity in experiment [11] was 0.13.
